In ChEMBL document CHEMBL1128391, “Investigation of the configurational and conformational influences on the hormonal activity of 1,2-bis(2,6-dichloro-4-hydroxyphenyl)ethylenediamines and of their platinum(II) complexes. 1. Synthesis, estradiol receptor affinity, and estrogenic activity of diastereomeric [N-alkyl- and …” (J Med Chem, 1995) one finds Estrogenic effect data, which are given here for 7 compounds.

Molecules are shown by their SMILES.

Type in all cases: functional
The target in test [1] is T1, Estrogen receptor (Mus musculus) (UniProt O08537+P19785). The test is described as follows: Estrogenic effect in uterotrophic assay in mice at 100 nM/animal dose. An outline of the steps:
(§1)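 Immature female NMRI mice (20 days old, 10–12 g, six per group) given test compound sc once daily for three consecutive days in poly(ethylene glycol) 400/H2O (1.8% NaCl) 1:1. Uteri excised 24 h after last injection, fixed in Bouin's solution, dried, weighed. Effect = uterus dry weight (mg)/body weight (g) × 100, expressed relative to vehicle and estrone standard (0.4 μg) as % estrogenic effect.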

Test [2] has as its target T1, Estrogen receptor (Mus musculus). The test is described as follows: Estrogenic effect in uterotrophic assay in mice at 10 nM/animal dose. An outline of the steps: as §1
For test [3] the target is unchanged. The test is described as follows: Estrogenic effect in uterotrophic assay in mice at 0.1 nM/animal dose. The essentials: as §1
The target is the same in test [4]. The test is described as follows: Estrogenic effect in uterotrophic assay in mice at 1 nM/animal dose. The essentials: as §1
Test [5] has the same target. The test is described as follows: Estrogenic effect in uterotrophic assay in mice at 1000 nM/animal dose. An outline of the steps:
as §1

T1 sequence (O08537 whole entry, looked up): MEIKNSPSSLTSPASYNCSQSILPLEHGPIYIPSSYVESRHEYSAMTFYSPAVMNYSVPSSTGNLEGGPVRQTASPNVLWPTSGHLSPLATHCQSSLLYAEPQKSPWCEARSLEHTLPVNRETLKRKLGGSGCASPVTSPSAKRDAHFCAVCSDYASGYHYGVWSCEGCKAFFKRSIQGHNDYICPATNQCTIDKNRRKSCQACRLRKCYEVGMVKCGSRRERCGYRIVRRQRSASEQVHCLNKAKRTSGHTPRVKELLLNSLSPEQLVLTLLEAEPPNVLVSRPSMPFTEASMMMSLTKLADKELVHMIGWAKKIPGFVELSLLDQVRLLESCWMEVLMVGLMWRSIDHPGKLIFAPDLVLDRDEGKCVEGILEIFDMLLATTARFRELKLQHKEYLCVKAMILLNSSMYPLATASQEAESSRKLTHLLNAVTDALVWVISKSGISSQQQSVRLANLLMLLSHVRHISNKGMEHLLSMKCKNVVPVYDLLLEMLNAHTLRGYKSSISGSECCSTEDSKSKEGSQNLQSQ
T1 sequence (P19785 whole entry, looked up): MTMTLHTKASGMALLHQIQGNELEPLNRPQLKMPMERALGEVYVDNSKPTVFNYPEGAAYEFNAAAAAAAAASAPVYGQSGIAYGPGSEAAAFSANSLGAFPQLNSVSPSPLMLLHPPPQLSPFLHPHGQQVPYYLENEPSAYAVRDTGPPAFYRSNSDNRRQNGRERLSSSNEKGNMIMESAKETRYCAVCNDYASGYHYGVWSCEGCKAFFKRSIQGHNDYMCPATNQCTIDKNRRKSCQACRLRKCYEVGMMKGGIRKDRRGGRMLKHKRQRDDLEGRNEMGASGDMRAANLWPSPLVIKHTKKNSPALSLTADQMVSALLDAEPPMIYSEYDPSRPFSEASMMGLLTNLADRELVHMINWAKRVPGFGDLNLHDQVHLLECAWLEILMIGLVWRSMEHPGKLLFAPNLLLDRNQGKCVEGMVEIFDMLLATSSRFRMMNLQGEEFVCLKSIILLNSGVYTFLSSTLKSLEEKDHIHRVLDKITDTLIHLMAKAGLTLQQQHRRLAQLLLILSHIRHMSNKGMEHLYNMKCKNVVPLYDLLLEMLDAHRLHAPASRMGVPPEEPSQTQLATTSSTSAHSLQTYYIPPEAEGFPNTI

On to `CCNC(CCC(N)c1c(Cl)cc(O)cc1Cl)c1c(Cl)cc(O)cc1Cl` (stereo unspecified), for which the Estrogenic effect in test [1] stood at 156%; in test [2] it was 140%; in test [3] it was 22%; in test [4], 93%.
In the same order, the values of `CCNC(CCC(NCC)c1c(Cl)cc(O)cc1Cl)c1c(Cl)cc(O)cc1Cl` (racemic) are 142%, 78%, 0% and 0%.
`CNC(CCC(NC)c1c(Cl)cc(O)cc1Cl)c1c(Cl)cc(O)cc1Cl` (racemic): the Estrogenic effect in test [5] amounted to 72%; in test [1], 12%; in test [2], 3%; in test [3] it was 0%; in test [4] it was 0%.
Regarding `NC(CCC(N)c1c(Cl)cc(O)cc1Cl)c1c(Cl)cc(O)cc1Cl` (racemic), the Estrogenic effect in test [5] worked out at 21%; in test [1], 10%; in test [2], 13%; in test [3], 0%; in test [4] it was 0%.
For `CCNC(CCC(NCC)c1c(Cl)cc(O)cc1Cl)c1c(Cl)cc(O)cc1Cl` (stereo in doubt), the Estrogenic effect in test [1] came to 128%; in test [2], 140%; in test [3], 61%; in test [4], 125%.
For the compound `CNC(CCC(NC)c1c(Cl)cc(O)cc1Cl)c1c(Cl)cc(O)cc1Cl` (stereo in doubt), the Estrogenic effect in test [5] was 47%; in test [1], 127%; in test [2], 139%; in test [3] it was 0%; in test [4], 47%.
For the compound `NC(CCC(N)c1c(Cl)cc(O)cc1Cl)c1c(Cl)cc(O)cc1Cl` (stereo in doubt), the Estrogenic effect turned out to be 100% in test [1], 135% in test [2], 0% in test [3] and 38% in test [4].
